Test results as given in ChEMBL document CHEMBL1124216, “A novel class of potential central nervous system agents. 3-Phenyl-2-(1-piperazinyl)-5H-1-benzazepines” (1988).

What was measured:
Assay type in all cases: functional
[1] = tested on: Mus musculus; assay: Antipentylene tetrazole activity was determined in mice when administered perorally; details: po
How it was run: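 Groups of five male Std-ddY mice received compound orally in 0.5% tragacanth, then pentylenetetrazole 175 mg/kg ip. Blockade of the tonic extensor component scored as anticonvulsant. ED50 was the dose protecting 50% of animals (Litchfield-Wilcoxon).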

[2] = tested on: Mus musculus; assay: Antimaximal electroshock seizure activity was determined in mice when administered perorally; details: po
[3] = tested on: Mus musculus; assay: Antimaximal electroshock seizure (MES) activity in mice after peroral administration of 100 mg/kg of compound; 0/5; details: route oral
[4] = tested on: Mus musculus; assay: Antiexploratory activity (EXPL) of mice determined by an antimex activity meter, 100 mg/kg of dose was administered perorally; No inhibition; details: route oral
[5] = tested on: Mus musculus; assay: Antitremorine activity(TRM) of mice after peroral administration of 100 mg/kg of compound; Moderate inhibition (51-71%); details: route oral
[6] = tested on: Mus musculus; assay: Antireserpine activity (RES) of mice after peroral administration of 100 mg/kg of compound; No inhibition; details: route oral
[7] = tested on: Mus musculus; assay: Antimaximal electroshock seizure (MES) activity in mice after peroral administration of 100 mg/kg of compound; 5/5; details: route oral
[8] = tested on: Mus musculus; assay: Antitremorine activity(TRM) of mice after peroral administration of 100 mg/kg of compound; No inhibition; details: route oral
[9] = tested on: Mus musculus; assay: Antireserpine activity (RES) of mice after peroral administration of 100 mg/kg of compound; Slight inhibition (31-50%); details: route oral
[10] = tested on: Mus musculus; assay: Antitremorine activity(TRM) of mice after peroral administration of 100 mg/kg of compound; Slight inhibition (31-50%); details: route oral
[11] = tested on: Mus musculus; assay: Antiexploratory activity (EXPL) of mice determined by an antimex activity meter, 50 mg/kg of dose was administered perorally; No inhibition; details: route oral
[12] = tested on: Canis familiaris; assay: Inhibition of apomorphine induced emesis in dogs at 1 mg/kg of dose.; details: Canis lupus familiaris
How it was run: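 Beagle dogs (10-15 kg), groups of three, given compound po in a gelatin capsule; 2 h later apomorphine hydrochloride 0.3 mg/kg sc. Vomiting counted for 1 h; mean inhibition as percent of control. ED50 is the dose giving 50% inhibition of emesis, by Litchfield-Wilcoxon.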

[13] = tested on: Mus musculus; assay: 3,4 -Dihydroxy phenylacetic acid (DOPAC) levels in mouse brain at 10 mg/kg dose.
How it was run: (§1)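 Male Std-ddY mice, 20-25 g, dosed orally with compound in 0.5% aqueous tragacanth. DOPAC was measured fluorometrically after purification by column chromatography on Sephadex G-10 and QAE-Sephadex. Brains from five mice per compound were pooled for each determination.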

[14] = tested on: Mus musculus; assay: 3,4 -Dihydroxy phenylacetic acid (DOPAC) levels in mouse brain at 50 mg/kg dose.; how it was run: as §1
[15] = tested on: Mus musculus; assay: The homovanillic acid (HVA) levels in mouse brain at 10 mg/kg of dose.
How it was run: (§2)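 Mice dosed orally in 0.5% aqueous tragacanth; brains of five mice per compound pooled. Homovanillic acid measured in brain extracts and reported as brain level.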

[16] = tested on: Mus musculus; assay: The homovanillic acid (HVA) levels in mouse brain at 50 mg/kg of dose.; how it was run: as §2
[17] = tested on: Mus musculus; assay: Exploratory activity of mice determined by an antimex activity meter, 50 mg/kg of dose was administered perorally
How it was run: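 Male Std-ddY mice (20-25 g), five per dose; compound in 0.5% aqueous tragacanth given orally. Two hours later each mouse placed in an Animex activity meter cage and locomotor activity counted for 3 min. Mean suppression expressed as percent inhibition of control; ED50 by Litchfield-Wilcoxon.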

| Structure (SMILES) | Activity [3] | inhibition in vivo at 100 mg/kg [4] | inhibition in vivo at 100 mg/kg [6] | inhibition in vivo at 100 mg/kg [8] | other results |
| --- | --- | --- | --- | --- | --- |
| NC(=O)N1c2ccccc2C=Cc2ccccc21 [CARBAMAZEPINE] |  |  |  |  | ED50 [1]: 10.3 mg/kg; ED50 [2]: 13.3 mg/kg |
| CN1CCN(C2=Nc3cc(Cl)ccc3CC=C2c2ccccc2)CC1.Cl.Cl | 0 | < 30% | < 30% |  | inhibition in vivo at 100 mg/kg [5]: 51% |
| NC(=O)N1CCN(C2=Nc3ccc(Br)cc3CC=C2c2ccccc2)CC1 |  | < 30% | < 30% | < 30% | Activity [7]: 5 |
| CCCc1ccc2c(c1)CC=C(c1ccccc1)C(N1CCN(CCO)CC1)=N2.Cl.Cl | 0 | < 30% | < 30% |  | inhibition in vivo at 100 mg/kg [5]: 51% |
| C1=C(c2ccccc2)C(N2CCN(c3ccccc3)CC2)=Nc2ccccc2C1 | 0 | < 30% | < 30% | < 30% |  |
| Clc1ccc(C2=CCc3ccc(Cl)cc3N=C2N2CCNCC2)cc1.O=C(O)/C=C/C(=O)O | 0 | < 30% |  |  | inhibition in vivo at 100 mg/kg [9]: 31%; inhibition in vivo at 100 mg/kg [5]: 51% |
| CC(C)c1ccc2c(c1)CC=C(c1ccccc1)C(N1CCN(CCO)CC1)=N2.Cl.Cl | 0 | < 30% | < 30% | < 30% |  |
| CCCc1ccc2c(c1)CC=C(c1ccccc1)C(N1CCN(CC)CC1)=N2.O=C(O)/C=C/C(=O)O | 0 | < 30% | < 30% | < 30% |  |
| NC(=O)N1CCN(C2=Nc3ccc(Cl)cc3CC=C2c2ccccc2)CC1 | 0 | < 30% | < 30% | < 30% |  |
| COc1ccc(CN2CCN(C3=Nc4ccc(Br)cc4CC=C3c3ccccc3)CC2)cc1 | 0 | < 30% | < 30% | < 30% |  |
| CCN1CCN(C2=Nc3ccccc3CC=C2c2ccccc2Cl)CC1.Cl.Cl | 0 | < 30% | < 30% |  | inhibition in vivo at 100 mg/kg [10]: 31% |
| C1=C(c2ccccc2)C(N2CCN(Cc3ccccc3)CC2)=Nc2ccccc2C1 | 0 | < 30% |  | < 30% |  |
| Clc1ccccc1C1=CCc2cc(Br)ccc2N=C1N1CCNCC1.O=C(O)/C=C/C(=O)O | 0 | < 30% | < 30% | < 30% |  |
| Cl.Cl.OCCN1CCN(C2=Nc3ccc(Br)cc3CC=C2c2ccc(Cl)cc2)CC1 | 0 | < 30% | < 30% | < 30% |  |
| CCN1CCN(C2=Nc3ccccc3CC=C2c2ccc(C)cc2)CC1.Cl.Cl | 0 | < 30% | < 30% | < 30% |  |
| CN1CCN(C2=Nc3ccc(Br)cc3CC=C2c2ccc(Cl)cc2)CC1.Cl.Cl | 0 | < 30% | < 30% | < 30% |  |
| O=C(CN1CCN(C2=Nc3ccc(Br)cc3CC=C2c2ccccc2)CC1)c1ccccc1 | 0 | < 30% | < 30% | < 30% |  |
| Cc1ccc(C2=CCc3ccccc3N=C2N2CCN(C)CC2)cc1.Cl.Cl | 0 | < 30% |  |  | inhibition in vivo at 100 mg/kg [9]: 31%; inhibition in vivo at 100 mg/kg [10]: 31% |
| Cl.Cl.OCCN1CCN(C2=Nc3cc(Cl)ccc3CC=C2c2ccccc2)CC1 | 0 | < 30% | < 30% |  | inhibition in vivo at 100 mg/kg [5]: 51% |
| CCCc1ccc2c(c1)CC=C(c1ccccc1)C(N1CCN(C)CC1)=N2.Cl.Cl | 0 | < 30% | < 30% |  |  |

| Structure (SMILES) | Activity [3] | inhibition in vivo at 100 mg/kg [4] | inhibition in vivo at 100 mg/kg [6] | inhibition in vivo at 100 mg/kg [8] | other results |
| --- | --- | --- | --- | --- | --- |
| Brc1ccc2c(c1)CC=C(c1ccccc1)C(N1CCNCC1)=N2.O=C(O)/C=C/C(=O)O | 0 | < 30% |  |  | inhibition in vivo at 100 mg/kg [9]: 31% |
| Brc1ccc2c(c1)CC=C(c1ccccc1)C(N1CCN(c3ccccc3)CC1)=N2 | 0 | < 30% | < 30% | < 30% |  |
| O=C1NC(=O)C(c2ccccc2)(c2ccccc2)N1 [PHENYTOIN] |  |  |  |  | ED50 [1]: 3.7 mg/kg; ED50 [2]: 7.9 mg/kg |
| O=C(O)/C=C/C(=O)O.OCCN1CCN(C2=Nc3ccccc3CC=C2c2cccc(C(F)(F)F)c2)CC1 | 0 | < 30% |  | < 30% |  |
| Cl.Cl.OCCN1CCN(C2=Nc3cc(Cl)ccc3CC=C2c2ccc(Cl)cc2)CC1 | 0 | < 30% | < 30% | < 30% |  |
| Clc1ccc2c(c1)CC=C(c1ccccc1)C(N1CCN(Cc3ccccc3)CC1)=N2 | 0 | < 30% |  | < 30% | inhibition in vivo at 100 mg/kg [9]: 31% |
| CCN1CCN(C2=Nc3ccc(C(C)C)cc3CC=C2c2ccccc2)CC1.O=C(O)/C=C/C(=O)O | 0 | < 30% | < 30% |  | inhibition in vivo at 100 mg/kg [10]: 31% |
| Fc1ccc(C2=CCc3ccccc3N=C2N2CCN(Cc3ccccc3)CC2)cc1 |  |  |  |  | inhibition in vivo at 50 mg/kg [11]: < 30% |
| CN1CCN(C2=Nc3ccccc3CC=C2c2cccc(C(F)(F)F)c2)CC1.O=C(O)/C=C/C(=O)O | 0 | < 30% |  | < 30% |  |
| Brc1ccc2c(c1)CC=C(c1ccccc1)C(N1CCCCC1)=N2 | 0 | < 30% |  | < 30% | inhibition in vivo at 100 mg/kg [9]: 31% |
| C1=C(c2ccccc2)C(N2CCNCC2)=Nc2ccccc2C1.O=C(O)/C=C/C(=O)O | 0 | < 30% | < 30% | < 30% |  |
| Clc1ccccc1C1=CCc2ccccc2N=C1N1CCNCC1.O=C(O)/C=C/C(=O)O | 0 | < 30% | < 30% | < 30% |  |
| Clc1ccc(C2=CCc3ccccc3N=C2N2CCNCC2)cc1.O=C(O)/C=C/C(=O)O | 0 | < 30% | < 30% | < 30% |  |
| OCCN1CCN(C2=Nc3ccc(Br)cc3CC=C2c2ccccc2)CC1 |  | < 30% | < 30% | < 30% | ED50 [1]: 13.2 mg/kg; Activity [7]: 5; ED50 [2]: 14.6 mg/kg |
| CC(C)c1ccc2c(c1)CC=C(c1ccccc1)C(N1CCN(C)CC1)=N2.O=C(O)/C=C/C(=O)O | 0 | < 30% | < 30% |  | inhibition in vivo at 100 mg/kg [5]: 51% |
| C=CCN1CCN(C2=Nc3ccc(Br)cc3CC=C2c2ccccc2)CC1 | 0 | < 30% |  | < 30% | inhibition in vivo at 100 mg/kg [9]: 31% |
| Cc1ccc(C2=CCc3ccccc3N=C2N2CCN(CCO)CC2)cc1.Cl.Cl | 0 | < 30% | < 30% | < 30% |  |
| CN1CCN(C2=Nc3ccccc3CC=C2c2ccc(Br)cc2)CC1.Cl.Cl |  |  |  |  | inhibition in vivo at 1 mg/kg [12]: 72.5%; Control [13]: 161%; Control [14]: 233%; Control [15]: 162%; Control [16]: 294%; inhibition in vivo at 50 mg/kg ([17]; Mus musculus, po): 13.2%; Inhibition ([17]; route oral, 50 mg/kg): 13.2%; inhibition in vivo at 50 mg/kg [11]: < 30% |
| C1=C(c2ccccc2)C(N2CCOCC2)=Nc2ccccc2C1.Cl | 0 | < 30% | < 30% | < 30% |  |
| O=C(CCN1CCN(C2=Nc3ccc(Br)cc3CC=C2c2ccccc2)CC1)c1ccccc1 | 0 | < 30% | < 30% | < 30% |  |
